How the values were obtained:
[1] = Drug metabolism in human liver microsome measured at 60 mins by UPLC/QE-orbitrap-MS method; format: ADME; settings: microsomes, 1 h
Summary of the method: (§1)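 Test compound as fumarate salt incubated with human, dog, mouse or rat liver microsomes over 0–60 min. Parent remaining measured by UPLC/QE-orbitrap-MS as relative LC/MS peak area (% of 0 min), n = 1.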

[2] = Drug metabolism in dog liver microsome measured at 20 mins by UPLC/QE-orbitrap-MS method; format: ADME, Canis lupus familiaris; settings: microsomes; summary of the method: as §1
[3] = molecular target: T1, Cytochrome P450 2C8 (Homo sapiens, UniProt P10632); experiment: Inhibition of CYP2C8 in human liver microsomes using repaglinide as substrate; format: ADME, Microsome
T1 sequence (P10632 whole entry): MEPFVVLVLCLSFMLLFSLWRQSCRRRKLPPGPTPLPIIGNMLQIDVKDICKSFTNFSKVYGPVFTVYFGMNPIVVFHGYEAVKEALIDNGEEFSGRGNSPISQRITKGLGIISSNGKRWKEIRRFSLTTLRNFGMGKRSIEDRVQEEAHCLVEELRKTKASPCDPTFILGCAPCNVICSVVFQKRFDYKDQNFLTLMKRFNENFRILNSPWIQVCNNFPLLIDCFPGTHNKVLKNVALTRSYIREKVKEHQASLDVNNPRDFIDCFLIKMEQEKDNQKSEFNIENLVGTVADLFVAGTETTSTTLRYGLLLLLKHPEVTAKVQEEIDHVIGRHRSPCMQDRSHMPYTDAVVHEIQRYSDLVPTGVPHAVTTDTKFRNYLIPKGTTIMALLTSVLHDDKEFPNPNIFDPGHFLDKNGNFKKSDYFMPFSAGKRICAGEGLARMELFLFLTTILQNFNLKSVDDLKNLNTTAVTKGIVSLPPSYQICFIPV
Summary of the method: (§2)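 Human liver microsomes with a cocktail of CYP-specific probe substrates; metabolite formation monitored for each probe reaction. Test compound (fumarate) at 0.01, 0.1, 1, 10 and 100 μM. Control inhibitors run at a single concentration for each probe reaction. IC50 estimated.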

[4] = molecular target: Cytochrome P450 2D6 (Homo sapiens, UniProt P10635); experiment: Inhibition of CYP2D6 in human liver microsomes using dextromethorphan as substrate; format: ADME, Microsome; summary of the method: as §2
Cytochrome P450 2D6, sequence (P10635 whole entry): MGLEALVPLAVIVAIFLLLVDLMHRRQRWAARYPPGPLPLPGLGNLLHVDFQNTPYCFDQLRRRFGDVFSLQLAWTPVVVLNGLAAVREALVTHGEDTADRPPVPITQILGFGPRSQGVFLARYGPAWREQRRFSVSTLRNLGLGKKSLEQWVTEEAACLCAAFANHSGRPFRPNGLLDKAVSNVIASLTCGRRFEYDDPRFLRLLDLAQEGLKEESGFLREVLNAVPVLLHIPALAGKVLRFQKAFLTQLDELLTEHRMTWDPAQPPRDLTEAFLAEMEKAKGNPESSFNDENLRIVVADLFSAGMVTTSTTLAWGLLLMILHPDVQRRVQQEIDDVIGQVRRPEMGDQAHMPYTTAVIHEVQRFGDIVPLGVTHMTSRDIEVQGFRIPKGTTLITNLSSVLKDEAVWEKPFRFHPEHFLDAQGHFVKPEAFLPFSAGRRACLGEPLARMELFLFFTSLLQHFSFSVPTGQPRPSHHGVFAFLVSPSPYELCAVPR

[5] = MRT in C57BL6 mouse at 0.3 to 3 mg/kg, iv; format: ADME, organism-based; settings: in vivo, dose 0.3-3 mg/kg
Summary of the method: (§3)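 Single iv dose of 0.3, 1 or 3 mg/kg in 0.9 % saline, three animals per dose (C57Bl6 mice, Wistar rats). Terminal cardiac-puncture blood under isoflurane at six time points. Plasma protein-precipitated and assayed by UHPLC–MS/MS (LLOQ 1 ng/mL). Parameters from non-compartmental analysis.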

[6] = Drug metabolism in mouse liver microsome measured at 60 mins by UPLC/QE-orbitrap-MS method; format: ADME; settings: microsomes, 1 h; summary of the method: as §1
[7] = molecular target: 5-hydroxytryptamine receptor 4 (Homo sapiens, UniProt Q13639); experiment: Binding affinity to human recombinant 5HT4 receptor assessed as inhibition constant incubated for 60 mins
5-hydroxytryptamine receptor 4, sequence (Q13639 whole entry): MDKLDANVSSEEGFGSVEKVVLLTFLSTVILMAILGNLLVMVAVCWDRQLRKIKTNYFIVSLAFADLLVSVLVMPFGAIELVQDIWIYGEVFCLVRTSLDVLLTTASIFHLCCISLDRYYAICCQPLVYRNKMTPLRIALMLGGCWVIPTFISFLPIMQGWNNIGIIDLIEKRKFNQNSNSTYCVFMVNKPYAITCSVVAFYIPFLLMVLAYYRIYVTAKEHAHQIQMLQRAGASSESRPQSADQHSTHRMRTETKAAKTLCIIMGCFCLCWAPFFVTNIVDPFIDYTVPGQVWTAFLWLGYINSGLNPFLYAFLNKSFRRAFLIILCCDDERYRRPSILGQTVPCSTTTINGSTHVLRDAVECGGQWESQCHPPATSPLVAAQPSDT

[8] = Half life in Wistar rat at 0.3 to 3 mg/kg, iv; format: ADME, organism-based; settings: in vivo, dose 0.3-3 mg/kg; summary of the method: as §3
[9] = molecular target: T2, Cytochrome P450 2A6 (Homo sapiens, UniProt P11509); experiment: Inhibition of CYP2A6 in human liver microsomes using coumarin as substrate; format: ADME, Microsome; summary of the method: as §2
T2 sequence (P11509 whole entry): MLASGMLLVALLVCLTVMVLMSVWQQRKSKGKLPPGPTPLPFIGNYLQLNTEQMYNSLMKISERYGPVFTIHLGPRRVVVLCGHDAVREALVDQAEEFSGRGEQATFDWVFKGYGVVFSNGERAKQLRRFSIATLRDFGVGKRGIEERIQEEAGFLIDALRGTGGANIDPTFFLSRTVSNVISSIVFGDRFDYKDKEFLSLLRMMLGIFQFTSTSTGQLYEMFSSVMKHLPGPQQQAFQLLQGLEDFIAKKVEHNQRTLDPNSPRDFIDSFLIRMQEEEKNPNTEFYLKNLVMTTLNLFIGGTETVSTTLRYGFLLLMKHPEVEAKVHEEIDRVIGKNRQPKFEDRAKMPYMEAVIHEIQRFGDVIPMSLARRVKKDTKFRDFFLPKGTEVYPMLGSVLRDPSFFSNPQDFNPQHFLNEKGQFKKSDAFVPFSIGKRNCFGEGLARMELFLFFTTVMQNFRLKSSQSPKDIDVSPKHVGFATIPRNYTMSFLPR

[10] = Drug metabolism in rat liver microsome measured at 10 mins by UPLC/QE-orbitrap-MS method; format: ADME; settings: microsomes; summary of the method: as §1

## COc1cc(N)c(F)cc1C(=O)CCC1CCN(CC2CCCCC2)CC1.O=C(O)/C=C/C(=O)O
[1]
  Drug metabolism: 59%
[2]
  Drug metabolism: 60%
[3]
  IC50: > 100 µM
[4]
  IC50: 0.6 µM
[5]
  MRT: 69 min
[6]
  Drug metabolism: 17%
[7]
  Ki: 0.0163 µM
[8]
  half-life: 46.1 min
[9]
  IC50: > 100 µM
[10]
  Drug metabolism: 26%

Reference: ChEMBL document CHEMBL6092210, “Synthesis, in vitro and in vivo biological evaluation of novel dual compounds targeting both acetylcholinesterase and serotonergic 5-HT4 receptors with potential interest in the treatment of Alzheimer's disease” (Eur J Med Chem, 2024)
